Measured values taken from ChEMBL document CHEMBL4138227, “Identification of an oxime-containing C-glucosylarene as a potential inhibitor of sodium-dependent glucose co-transporter 2” (Eur J Med Chem, 2018).

How the values were obtained:
[1] = molecular target: T1, Sodium/glucose cotransporter 2 (Homo sapiens, UniProt P31639); assay: Inhibition of human SGLT2 expressed in CHO cells assessed as reduction in [14C]AMG uptake after 1 hr by microbeta counting method; format: cell-based
T1 sequence (P31639 whole entry): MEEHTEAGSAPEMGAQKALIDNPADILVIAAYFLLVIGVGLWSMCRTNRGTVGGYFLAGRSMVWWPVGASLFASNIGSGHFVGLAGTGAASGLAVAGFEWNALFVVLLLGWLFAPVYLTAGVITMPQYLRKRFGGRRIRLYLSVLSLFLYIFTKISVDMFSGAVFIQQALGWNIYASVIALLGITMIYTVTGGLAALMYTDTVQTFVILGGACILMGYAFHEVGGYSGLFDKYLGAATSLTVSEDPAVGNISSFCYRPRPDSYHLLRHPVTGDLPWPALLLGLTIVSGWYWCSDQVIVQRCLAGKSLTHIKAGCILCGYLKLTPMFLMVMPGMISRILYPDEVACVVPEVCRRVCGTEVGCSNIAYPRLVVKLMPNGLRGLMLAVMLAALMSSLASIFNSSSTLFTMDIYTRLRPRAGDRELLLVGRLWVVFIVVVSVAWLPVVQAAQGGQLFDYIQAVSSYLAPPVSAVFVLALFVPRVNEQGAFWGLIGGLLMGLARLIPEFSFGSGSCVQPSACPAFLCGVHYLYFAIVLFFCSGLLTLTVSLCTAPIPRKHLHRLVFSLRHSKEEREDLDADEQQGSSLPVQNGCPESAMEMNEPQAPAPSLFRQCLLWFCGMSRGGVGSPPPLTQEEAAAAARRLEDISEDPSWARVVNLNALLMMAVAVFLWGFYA
How it was run: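 CHO cells stably expressing human SGLT2 (or SGLT1); inhibition of sodium-dependent uptake of [14C]α-methyl-D-glucopyranoside measured; EC50 from at least two independent experiments, each in triplicate.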

[2] = Elimination half life in Sprague-Dawley rat at 0.9 mg/kg, iv; format: ADME, organism-based; conditions: in vivo, read-out: beta t1/2 (converted)
[3] = Clearance in Sprague-Dawley rat at 0.9 mg/kg, iv; format: ADME, organism-based; conditions: in vivo
[4] = Volume of distribution at steady state in Sprague-Dawley rat at 0.9 mg/kg, iv; format: ADME, organism-based; conditions: in vivo, read-out: Vdss
[5] = AUC (0 to infinity) in Sprague-Dawley rat at 0.9 mg/kg, iv; format: ADME, organism-based; set-up: dose 0.9 mg/kg, route intravenous, time infinity; conditions: in vivo
How it was run: (§1)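 Rats got a single intravenous or oral dose, with 3 animals per route. Pharmacokinetic parameters were derived, including T1/2, clearance, Vss, Cmax, Tmax, AUC(0-inf) and oral bioavailability (F).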

[6] = Elimination half life in Sprague-Dawley rat at 1 mg/kg, iv; format: ADME, organism-based; conditions: in vivo, read-out: beta t1/2 (converted)
[7] = Clearance in Sprague-Dawley rat at 1 mg/kg, iv; format: ADME, organism-based; conditions: in vivo
[8] = Volume of distribution at steady state in Sprague-Dawley rat at 1 mg/kg, iv; format: ADME, organism-based; conditions: in vivo, read-out: Vdss
[9] = AUC (0 to infinity) in Sprague-Dawley rat at 1 mg/kg, iv; format: ADME, organism-based; set-up: dose 1 mg/kg, time infinity, route intravenous; conditions: in vivo; how it was run: as §1
[10] = Elimination half life in Sprague-Dawley rat at 1 mg/kg, po; format: ADME, organism-based; conditions: in vivo, read-out: beta t1/2 (converted)
[11] = Cmax in Sprague-Dawley rat at 1 mg/kg, po; format: ADME, organism-based; set-up: dose 1 mg/kg, route oral; conditions: in vivo
[12] = Tmax in Sprague-Dawley rat at 1 mg/kg, po; format: ADME, organism-based; conditions: in vivo
[13] = AUC (0 to infinity) in Sprague-Dawley rat at 1 mg/kg, po; format: ADME, organism-based; set-up: dose 1 mg/kg, time infinity, route oral; conditions: in vivo; how it was run: as §1
[14] = Oral bioavailability in Sprague-Dawley rat at 1 mg/kg; format: ADME, organism-based; conditions: in vivo

SMILES	EC50 [1] [nM]	also measured
CCOc1ccc(Cc2cc([C@@H]3O[C@H](/C=N/Nc4ccccc4[N+](=O)[O-])[C@@H](O)[C@H](O)[C@H]3O)ccc2Cl)cc1	457	
C#CCO/N=C/[C@H]1O[C@@H](c2ccc(Cl)c(Cc3ccc(OCC)cc3)c2)[C@H](O)[C@@H](O)[C@@H]1O	431	
CCOc1ccc(Cc2cc([C@@H]3O[C@H](/C=N/NC(=O)c4ccco4)[C@@H](O)[C@H](O)[C@H]3O)ccc2Cl)cc1	301	
CCOc1ccc(Cc2cc([C@@H]3O[C@H](/C=N/OCCOC)[C@@H](O)[C@H](O)[C@H]3O)ccc2Cl)cc1	678	
CCOc1ccc(Cc2cc([C@@H]3O[C@H](CNNc4ccc([N+](=O)[O-])cc4)[C@@H](O)[C@H](O)[C@H]3O)ccc2Cl)cc1	211	
CCOc1ccc(Cc2cc([C@@H]3O[C@H](/C=N/OCc4ccccc4)[C@@H](O)[C@H](O)[C@H]3O)ccc2Cl)cc1	2250	

Now those with a lower EC50 [1], led by results:

EC50 [1] [nM]	SMILES	also measured
194	CCOc1ccc(Cc2cc([C@@H]3O[C@H](/C=N/OCCO)[C@@H](O)[C@H](O)[C@H]3O)ccc2Cl)cc1	
130	CCOc1ccc(Cc2cc([C@@H]3O[C@H](/C=N/NC(=O)c4ccccc4)[C@@H](O)[C@H](O)[C@H]3O)ccc2Cl)cc1	half-life [2]: 0.36 h; clearance [3]: 75.7 mL/min/kg; Vd [4]: 1.4 L/kg; AUC(0-inf) [5]: 206 ng·h/mL
38	CCOc1ccc(Cc2cc([C@@H]3O[C@H](/C=N/NCc4ccccc4)[C@@H](O)[C@H](O)[C@H]3O)ccc2Cl)cc1	
204	CCOc1ccc(Cc2cc([C@@H]3O[C@H](/C=N/Nc4nc5ccccc5s4)[C@@H](O)[C@H](O)[C@H]3O)ccc2Cl)cc1	
175	CCOc1ccc(Cc2cc([C@@H]3O[C@H](/C=N/NC(=O)c4cccs4)[C@@H](O)[C@H](O)[C@H]3O)ccc2Cl)cc1	
92	CCOc1ccc(Cc2cc([C@@H]3O[C@H](/C=N/OC)[C@@H](O)[C@H](O)[C@H]3O)ccc2Cl)cc1	half-life [6]: 3 h; clearance [7]: 12.6 mL/min/kg; Vd [8]: 2.9 L/kg; AUC(0-inf) [9]: 1320 ng·h/mL; half-life [10]: 2.5 h; Cmax [11]: 116 ng/mL; Tmax [12]: 1 h; AUC(0-inf) [13]: 540 ng·h/mL; bioavailability [14]: 40.5%
65	CCOc1ccc(Cc2cc([C@@H]3O[C@H](/C=N/NC(=O)c4ccc(Cl)cc4)[C@@H](O)[C@H](O)[C@H]3O)ccc2Cl)cc1	
